Here are results for 15 compounds from ChEMBL document CHEMBL1275356, “Redox-silent tocotrienol esters as breast cancer proliferation and migration inhibitors” (Bioorg Med Chem, 2010).

A short description of data set [1]: Cytotoxicity against mouse +SA cells after 24 hrs by MTT assay. Format: functional, cell-based. The note with it: +SA cell. An outline of the steps:
(§1)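 Compounds dissolved in DMSO, conjugated overnight to 10% BSA at 37 °C, tested at 0–40 µM, final DMSO <0.1%. +SA cells seeded at 5 × 10⁴/well or CL-S1 at 1 × 10⁵/well (six wells/group), grown 3 days (~70% confluent), then treated 24 h. MTT 0.42 mg/mL, 4 h at 37 °C; crystals dissolved in isopropanol, read at 570 nm. Cell number from standard curve; IC50 by linear regression.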
(Formazan colour is commonly taken as a measure of viable cells.)

In a further data set the test system is MDA-MB-231. Kind of data set: Antimigratory activity against human MDA-MB-231 at 5 uM after 24 hrs by wound-healing assay. Format: functional. As to conditions: MDA-MB-231, 24 h. The method, boiled down:
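MDA-MB-231 grown in RPMI 1640 with 10 mM HEPES, 4 mM L-glutamine, 10% FBS, 5% CO2, 37 °C. Confluent (>95%) monolayers scratched with pipette tip, washed with PBS, then given compound in DMSO at 5 µM (DMSO vehicle control), in triplicate. After 24 h under serum starvation, cells fixed and Diff Quick stained. Migrated cells counted in ≥3 random 400× fields, mean ± SEM.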

Data set [2] can be described thus: Cytotoxicity against mouse CL-S1 cells assessed as cell viability after 24 hrs by MTT assay. The data set is classed as cell-based. The note with it: cl-s1, 24 h. The method, boiled down:
as §1

Data set [3] in a line: Solubility of the compound in phosphate buffer at pH 7.4 after up to 24 hrs by HPLC method relative to alpha-tocotrienol. Format: physicochemical. As to conditions: pH 7.4, 24 h. An outline of the steps: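 About 5.6 mg compound added to 3 mL pH 7.4 phosphate buffer in amber vials and shaken at 25 °C for 24 h. Centrifuged 5000 rpm, 10 min; clear supernatant sampled at 0, 1, 2, 4, 6 and 24 h. Concentration determined by HPLC with UV at 295 nm.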

The nature of data set [4]: Stability of the compound in rat plasma after 4 hrs by HPLC method relative to zero time concentration. Format: ADME, cell-free. As to conditions: read-out: Stability. The method, boiled down:
(§2)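 50 µg/mL compound dissolved in rat plasma in amber vials and incubated at 37 °C. Samples taken at 0, 0.5, 1, 2, 4, 6 and 24 h, mixed with 100 µL methanol, centrifuged 14,000 rpm for 10 min. Supernatant analysed by HPLC with UV at 295 nm, relative to zero-time concentration.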

Data set [5] is described as follows: Chemical stability of the compound in phosphate buffer at pH 7.4 after 24 hrs by HPLC method relative to zero time concentration. The data set is classed as physicochemical. The method, boiled down:
(§3)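 500 µg/mL compound dissolved in pH 7.4 phosphate buffer in amber vials and kept at 37 °C. Samples taken at 0, 0.5, 1, 2, 4, 6 and 24 h, mixed with equal volume methanol, analysed by HPLC with UV at 295 nm. Amount expressed relative to the zero-time concentration.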

Data set [6] in a line: Stability of the compound in rat plasma after 24 hrs by HPLC method relative to zero time concentration. The data set is classed as ADME, cell-free. The note with it: read-out: Stability. An outline of the steps:
as §2

The nature of data set [7]: Chemical stability of the compound in phosphate buffer at pH 7.4 after 1 hr by HPLC method relative to zero time concentration. The data set is classed as physicochemical. The note with it: pH 7.4, 1 h. The method, boiled down: as §3

pIC50: −log10 of the molar value.

Take `CC(C)=CCC/C(C)=C/CC/C(C)=C/CC[C@]1(C)CCc2c(C)c(OC(=O)c3ccc(C(=O)O)cc3C(=O)O)c(C)c(C)c2O1`: the pIC50 (usually the IC50 on a negative log10 scale, so that one unit is a factor of ten) in data set [1] was 5.82. Further, testing at 5 µM in the data set with MDA-MB-231 gave an inhibition of 50%.
In data set [1], `CC(C)=CCC/C(C)=C/CC/C(C)=C/CC[C@]1(C)CCc2cc(OC(=O)c3ccc(C(=O)O)cc3C(=O)O)c(C)c(C)c2O1` gave a pIC50 of 6.21.
As to `CC(C)=CCC/C(C)=C/CC/C(C)=C/CC[C@]1(C)CCc2c(C)c(OC(=O)c3cc(C(=O)O)ccc3C(=O)O)c(C)c(C)c2O1`, the pIC50 in data set [1] is 5.84. In the data set with MDA-MB-231, 5 µM produced 50% inhibition.
Turning to `CC(C)=CCC/C(C)=C/CC/C(C)=C/CC[C@]1(C)CCc2cc(OC(=O)c3cc(C(=O)O)ccc3C(=O)O)c(C)c(C)c2O1`, the pIC50 in data set [1] was 5.84.
In data set [1], `CC(C)=CCC/C(C)=C/CC/C(C)=C/CC[C@]1(C)CCc2cc(OC(=O)c3cc(C(=O)O)ccc3C(=O)O)cc(C)c2O1` showed a pIC50 of 5.82. The inhibition (in general, the drop in the measured response relative to a control, in per cent) at 5 µM with MDA-MB-231 amounted to 50%.
`CC(=O)Oc1cc(C(=O)Oc2cc3c(c(C)c2C)O[C@](C)(CC/C=C(\C)CC/C=C(\C)CCC=C(C)C)CC3)cc(OC(C)=O)c1OC(C)=O` showed a pIC50 in data set [1] of 5.76.
With `CC(=O)Oc1ccc(/C=C/C(=O)Oc2cc3c(c(C)c2C)O[C@](C)(CC/C=C(\C)CC/C=C(\C)CCC=C(C)C)CC3)cc1OC(C)=O`, in data set [1], the pIC50 was below 4.40. Moreover, the Activity entry in data set [2] is reported as “Non-toxic”.
In the case of `CC(C)=CCC/C(C)=C/CC/C(C)=C/CC[C@]1(C)CCc2c(C)c(OC(=O)/C=C\C(=O)O)c(C)c(C)c2O1`, the “fold change (FC)” value in data set [3] was 1000. In data set [1], the pIC50 was 6.28. In data set [4], the remaining at 4 h is 81%. Also, the remaining at 24 h in data set [5] (phosphate buffer, pH 7.4, read-out: Stability) was found to be 100%; in data set [6], 43%. Also, testing at 5 µM with MDA-MB-231 gave an inhibition of 50%.
In data set [1], `CC(C)=CCC/C(C)=C/CC/C(C)=C/CC[C@]1(C)CCc2cc(OC(=O)/C=C\C(=O)O)c(C)c(C)c2O1` gave a pIC50 of 5.64. In addition, the inhibition at 5 µM in the data set with MDA-MB-231 turned out to be 50%.
Turning to `CC(C)=CCC/C(C)=C/CC/C(C)=C/CC[C@]1(C)CCc2cc(OC(=O)/C=C\C(=O)O)cc(C)c2O1`, the negative logarithm of the IC50 (pIC50) in data set [1] is 6.06.
In data set [1], `CC(C)=CCC/C(C)=C/CC/C(C)=C/CC[C@]1(C)CCc2cc(OC(=O)CC(C)CC(=O)O)c(C)c(C)c2O1` (stereo not given in full) gave a pIC50 of 4.72. In addition, in data set [2], the Activity entry is listed as “Non-toxic”.
Turning to `CC(C)=CCC/C(C)=C/CC/C(C)=C/CC[C@]1(C)CCc2cc(OC(=O)c3ccccc3)c(C)c(C)c2O1`, the pIC50 in data set [1] was 5.18. Also, the Activity entry in data set [2] is on record as “Non-toxic”. In the data set on MDA-MB-231, this compound showed an inhibition at 5 µM of 50%.
On to `CC(C)=CCC/C(C)=C/CC/C(C)=C/CC[C@]1(C)CCc2c(C)c(O)c(C)c(C)c2O1` [ALPHA-TOCOTRIENOL], for which the Stability result was “Unstable” in data set [7] and “Unstable” in data set [5] (buffer, pH 7.4, 24 h). Also, in data set [1], the pIC50 is 5.30.
On to `CC(C)=CCC/C(C)=C/CC/C(C)=C/CC[C@]1(C)CCc2cc(O)cc(C)c2O1` [DELTA-TOCOTRIENOL], for which, in data set [1], the pIC50 was 5.52.
Still for that read-out and setting: the figure for `CC(C)=CCC/C(C)=C/CC/C(C)=C/CC[C@]1(C)CCc2cc(O)c(C)c(C)c2O1` [GAMMA-TOCOTRIENOL] is 5.40.
